Reference: ChEMBL document CHEMBL5674889, “Enhanced JunD/RSK3 signalling due to loss of BRD4/FOXD3/miR-548d-3p axis determines BET inhibition resistance” (2020)
Active and inactive are the calls of the source. The rule behind the calls is not given here.

How the values were obtained:
BT-549 [1] = experiment: Effect on human BRD4-knockdown BT-549 cells assessed as miR-548d-3p expression at 1 uM by real-time PCR analysis; assay type: functional, cell-based
BT-549 [2] = experiment: Antiproliferative activity in human BT-549 cells assessed as inhibition of cell growth at 1 uM by CCK-8 assay; assay type: functional, cell-based
MDA-MB-231 [3] = experiment: Induction of apoptosis in human MDA-MB-231 cells expressing vector control assessed as viable cells at 1 uM by Annexin V-FITC flow cytometric analysis (reference value: 91.91%); assay type: functional; conditions: read-out: Activity
Summary of the method: (§1)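 Stable clones (vector, RSK3-overexpressing or RPS6KA2-knockdown) treated ± JQ1 1 μM. Cells washed twice in PBS, resuspended at 1 × 10^6 cells/ml in binding buffer, stained with Annexin V-FITC and propidium iodide for 10 min at room temperature in the dark, then read by flow cytometry. Three independent experiments; one-way ANOVA.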

BT-549 [4] = experiment: Antiproliferative activity in human JUND-overexpressing BT-549 cells assessed as tumor sphere formation at 1 uM by Tumor sphere assay; assay type: functional, cell-based
MDA-MB-231 [5] = experiment: Effect on human JUND-overexpressing MDA-MB-231 cells assessed as RSK3 protein expression at 1 uM by Western blot analysis; assay type: functional, cell-based
Summary of the method: (§2)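 RSK3 and JunD were probed by western blot in JUND-knockdown or JUND-overexpressing stable clones and their controls, all selected with puromycin 1.0 μg/ml. Antibodies used at 1:1000.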

BT-549 [6] = experiment: Effect on human JUND-overexpressing BT-549 cells assessed as RSK3 protein expression at 1 uM by Western blot analysis; assay type: functional, cell-based; summary of the method: as §2
BT-549 [7] = experiment: Antiproliferative activity in human JUND-knockdown BT-549 cells assessed as stronger tumor sphere formation at 1 uM by tumor sphere assay; assay type: functional, cell-based
MDA-MB-231 [8] = experiment: Antiproliferative activity in human JUND-knockdown MDA-MB-231 cells assessed as stronger tumor sphere formation at 1 uM by tumor sphere assay; assay type: functional, cell-based
MDA-MB-231 [9] = experiment: Cytotoxicity in human RSK3-overexpressing MDA-MB-231 cells assessed as cell viability at 1 uM for 48 hrs by CellTiter-Glo luminescent cell viability assay; assay type: functional, cell-based
Summary of the method: (§3)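 CellTiter-Glo viability: stable overexpressing or shRNA clones (puromycin 1.0 μg/ml selection) seeded 3000 cells/well, adhered overnight, then exposed to 1 μM for 48 h. Luminescence is background-subtracted and normalised to DMSO-treated control. Triplicates, mean ± SD, one-way ANOVA. MDA-MB-231 cells are kept in DMEM and BT549 in RPMI-1640, each with 10% FBS.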

BT-549 [10] = experiment: Antiproliferative activity in human RPS6KA2-knockdown BT-549 cells assessed as cell viability at 1 uM for 48 hrs by CellTiter-Glo luminescent cell viability assay; assay type: functional, cell-based; summary of the method: as §3
BT-549 [11] = experiment: Induction of apoptosis in human RPS6KA2-knockdown BT-549 cells at 1 uM by FACS assay; assay type: functional, cell-based; summary of the method: as §1
MDA-MB-231 [12] = experiment: Effect on human RPS6KA2-knockdown MDA-MB-231 cells assessed as inhibition tumor sphere formation at 1 uM by Tumor sphere assay; assay type: functional, cell-based
BT-549 [13] = experiment: Effect on induction of RPS6KA2 transcription in human BT-549 cells assessed as JunD protein expression at 1 uM for 24 hrs by Western blot analysis; assay type: functional, cell-based
BT-549 [14] = experiment: Effect on induction of RPS6KA2 transcription in human BT-549 cells assessed as enhanced luciferase activity at 1 uM for 6 hrs by Luciferase reporter assay; assay type: functional, cell-based
Summary of the method: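 Control or JunD-shRNA BLBC cells were transfected with the RPS6KA2 enhancer luciferase reporter (FuGene 6, 24 h) and then treated with DMSO or JQ1 1 μM for 6 h. Dual-luciferase read-out given as fold induction over vector control. Three experiments in triplicate.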

HEK-293T = experiment: Effect on human HEK293T cells transfected with BRD4 assessed as decrease in luciferase activity at 1 uM for 6 hrs by Luciferase reporter assay; assay type: functional, cell-based
MDA-MB-231 [15] = experiment: Effect on human BRD4-knockdown MDA-MB-231 assessed as decreased luciferase activity at 1 uM for 6 hrs by Luciferase reporter assay; assay type: functional, cell-based
MDA-MB-231 [16] = experiment: Inhibition of FOXD3/-BRD4 protein-protein interaction in human MDA-MB-231 cells at 1 uM by Co-immunoprecipitation analysis; assay type: cell-based
Summary of the method: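 Endogenous FOXD3 or BRD4 pulled down from MDA-MB-231 lysates with specific antibodies; partner detected by western blot.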

MDA-MB-231 [17] = experiment: Antiproliferative activity in human FOXD3-knockdown MDA-MB-231 cells co-silenced with shRNA of JUND assessed as cell growth at 1 uM by CCK-8 assay; assay type: functional, cell-based
MCF7 = experiment: Antiproliferative activity in human FOXD3-overexpressing MCF7 cells assessed as cell growth at 1 uM by CCK-8 assay; assay type: functional, cell-based
BT-549 [18] = experiment: Antiproliferative activity in human JunD-overexpressing BT-549 cells assessed as cell growth in the presence of osimertinib at 1 uM by CCK-8 assay; assay type: functional, cell-based
BT-549 [19] = experiment: Antiproliferative activity in human BT-549 cells assessed as cell growth for 48 hrs in the presence of osimertinib at 1 uM by CCK-8 assay; assay type: functional, cell-based
Summary of the method: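 Cells seeded 3000/well, adhered overnight, treated with JQ1 (1 μM) with or without osimertinib (1 μM) for 48 h; growth by CCK-8 kit, normalized to DMSO-treated control; triplicates, mean ± SD, one-way ANOVA.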

BT-549 [20] = experiment: Antiproliferative activity in human BT-549 cells assessed as cell growth inhibition for 48 hrs in the presence of […] at 1 uM by CCK-8 assay; assay type: functional, cell-based
BT-549 [21] = experiment: Induction of apoptosis in human BT-549 cells in the presence of osimertinib at 1 uM by flow cytometry analysis; assay type: functional, cell-based
Summary of the method: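 Cells given JQ1 and/or osimertinib, then stained with Annexin V-FITC plus propidium iodide (10 min, room temperature, dark; 1 × 10^6 cells/ml in binding buffer after two PBS washes) and analysed by flow cytometry; one-way ANOVA.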

MDA-MB-231 [22] = experiment: Antitumor activity against human MDA-MB-231 cells xenografted in BALB/c nude mouse model assessed as reduction of tumor size in the presence of osimertinib at 35 mg/kg/day, sc administered every 2 days for 30 days; assay type: functional, organism-based; conditions: time 30.0 day
Summary of the method: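 MDA-MB-231 xenografts used 1 × 10^6 cells injected subcutaneously into female BALB/c nude mice (4–6 weeks). Animals were split into four groups (n = 7) at ~100 mm3: vehicle, osimertinib 10 mg/kg, 35 mg/kg agent, or the combination, each given every 2 days. Volume was measured by calliper as length × width²/2; tumours were weighed at end.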

MDA-MB-231 [23] = experiment: Antiproliferative activity in human MDA-MB-231 cells assessed as inhibited cell growth at 1 uM by CCK-8 assay; assay type: functional, cell-based
MDA-MB-231 [24] = experiment: Antiproliferative activity in human RPS6KA2-knockdown MDA-MB-231 cells assessed as inhibited cell growth at 1 uM for 48 hrs by CCK-8 assay; assay type: functional, cell-based
MDA-MB-231 [25] = experiment: Induction of apoptosis in human MDA-MB-231 cells over expressing RSK3 assessed as viable cells at 1 uM by Annexin V-FITC flow cytometric analysis (reference value: 91.18%); assay type: functional; conditions: read-out: Activity; summary of the method: as §1
MDA-MB-231 [26] = experiment: Induction of apoptosis in human MDA-MB-231 cells over expressing RSK3 assessed as late apoptotic cells at 1 uM by Annexin V-FITC flow cytometric analysis (reference value: 1.45%); assay type: functional; summary of the method: as §1

Cc1sc2c(c1C)C(c1ccc(Cl)cc1)=N[C@@H](CC(=O)OC(C)(C)C)c1nnc(C)n1-2
Activity (BT-549 [1]): Active
Activity (BT-549 [2]): Active
viability at 1 µM (MDA-MB-231 [3]): 76.7%
Activity (BT-549 [4]): Active
Activity (MDA-MB-231 [5]): Active
Activity (BT-549 [6]): Active
Activity (BT-549 [7]): Active
Activity (MDA-MB-231 [8]): Active
Activity (MDA-MB-231 [9]): Active
Activity (BT-549 [10]): Active
Activity (BT-549 [11]): Active
Activity (MDA-MB-231 [12]): Active
Activity (BT-549 [13]): Active
Activity (BT-549 [14]): Active
Activity (HEK-293T): Active
Activity (MDA-MB-231 [15]): Active
inhibition (MDA-MB-231 [16]): Active
Activity (MDA-MB-231 [17]): Active
Activity (MCF7): Active
Activity (BT-549 [18]): Active
Activity (BT-549 [19]): Active
Activity (BT-549 [20]): Active
Activity (BT-549 [21]): Active
Activity (MDA-MB-231 [22]): Active
Activity (MDA-MB-231 [23]): Active
Activity (MDA-MB-231 [24]): Active
viability at 1 µM (MDA-MB-231 [25]): 88.3%
Activity (MDA-MB-231 [26]): 2.9%
